From ChEMBL document CHEMBL2375244 (J Med Chem, 2013)
Activity calls are given as the source filed them. The calls are words filed in the database; no cut-off is given here.

What was measured:
CDK2/Cyclin A2 = CDK2/Cyclin A2 (Homo sapiens, UniProt P24941); assay: Inhibition of human CDK2/Cyclin A2 using PKTPKKAKKL as substrate by P33-radiolabeled assay; format: protein-complex assay
Outline: (§1)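 Radiometric (P33) kinase assay run by a contract lab on CDK–cyclin complexes. Inhibitor tested in duplicate at 0.05 nM to 1000 nM with ATP at 10 μM. […] For the in-house assays, IC50 was obtained by Hill-equation fitting.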

[1] = molecular target: Cyclin-dependent kinase 2 (Homo sapiens) (UniProt P24941); assay: Inhibition of CDK2-mediated Rb phosphorylation at Ser 807/811 in human NCI-H929 cells at […] after 24 hrs by immunoblotting analysis; format: cell-based
A673 = assay: Induction of apoptosis in human A673 cells assessed as caspase-3 activation at 0.05 uM to 5 uM after 24 hrs by luminescence assay relative to control; format: functional
Outline: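 Caspase-3/7 activation measured with a Caspase-Glo 3/7 luminescent assay. Cells were plated as for the high-throughput viability assay and exposed for 24 h to serial dilutions. EC50 was obtained from the dose-response.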

BT-549 = assay: Cytotoxicity against human BT549 cells after 72 hrs by resazurin/resorufin-based fluorescence assay; format: functional, cell-based; settings: BT-549, 72 h
Outline: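 CellTiter-Blue viability: 1200 cells per well seeded, incubated overnight at 37 °C, 5% CO₂; drugs serially diluted 2:3 in medium, four replicate wells per concentration plus four diluent-only control wells; 72 h exposure; resazurin reduction to resorufin read by fluorescence (579 nm ex/584 nm em). IC50 is the average of three data sets, each using nine concentrations between 0.004 μM and 12.5 μM.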

MDA-MB-231 = assay: Cytotoxicity against human MDA-MB-231 cells after 72 hrs by resazurin/resorufin-based fluorescence assay; format: functional, cell-based; settings: MDA-MB-231, 72 h
T47D = assay: Cytotoxicity against human T47D cells after 72 hrs by resazurin/resorufin-based fluorescence assay; format: functional, cell-based
[2] = Cytotoxicity against mouse GC-1 cells after 72 hrs by MTT assay; format: functional, cell-based; settings: GC-1, 72 h
Outline: (§2)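 Cells kept in RPMI or DMEM with 10% FBS at 37 °C, 5% CO₂ and allowed to attach overnight; 72 h with increasing inhibitor concentrations; then 1 mg/mL MTT for 3 h, DMSO solubilisation, OD read at 540 nm. Testis lines had culture conditions adapted to them. Dose-response in triplicate, 9 concentrations between 0.02 and 100 μM, averaged.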

[3] = Cytotoxicity against mouse GC-2 cells after 72 hrs by MTT assay; format: functional, cell-based; settings: GC-2, 72 h; outline: as §2
MDA-MB-468 = assay: Cytotoxicity against human MDA-MB-468 cells after 72 hrs by MTT assay; format: functional, cell-based; settings: MDA-MB-468, 72 h; outline: as §2
[4] = molecular target: Cyclin-dependent kinase 1/cyclin B1 (Homo sapiens) (UniProt P06493+P14635); assay: Inhibition of human CDK1/Cyclin B at 0.1 uM incubated for 15 mins prior to substrate addition measured after 90 mins by P33-radiolabeled assay relative to control; format: protein-complex assay
[5] = molecular target: CDK2/Cyclin A1 (Homo sapiens) (UniProt P24941+P78396); assay: Inhibition of human CDK2/Cyclin A1 at 0.1 uM incubated for 15 mins prior to substrate addition measured after 90 mins by P33-radiolabeled assay relative to control; format: protein-complex assay
[6] = molecular target: Cyclin-dependent kinase 2/cyclin E1 (Homo sapiens) (UniProt P24864+P24941); assay: Inhibition of human CDK2/Cyclin E at 0.1 uM incubated for 15 mins prior to substrate addition measured after 90 mins by P33-radiolabeled assay relative to control; format: protein-complex assay
[7] = molecular target: T1, Cyclin-dependent kinase 5/CDK5 activator 1 (Homo sapiens) (UniProt Q00535+Q15078); assay: Inhibition of human CDK5/P25 at 0.1 uM incubated for 15 mins prior to substrate addition measured after 90 mins by P33-radiolabeled assay relative to control; format: protein-complex assay
[8] = molecular target: T1, Cyclin-dependent kinase 5/CDK5 activator 1 (Homo sapiens); assay: Inhibition of human CDK5/P35 at 0.1 uM incubated for 15 mins prior to substrate addition measured after 90 mins by P33-radiolabeled assay relative to control; format: protein-complex assay
[9] = molecular target: CDK4/Cyclin D3 (Homo sapiens) (UniProt P11802+P30281); assay: Inhibition of human CDK4/Cyclin D3 at 0.1 uM incubated for 15 mins prior to substrate addition measured after 90 mins by P33-radiolabeled assay relative to control; format: protein-complex assay
[10] = molecular target: CDK1/Cyclin E (Homo sapiens) (UniProt P06493+P24864); assay: Inhibition of human CDK1/Cyclin E at 0.1 uM incubated for 15 mins prior to substrate addition measured after 90 mins by P33-radiolabeled assay relative to control; format: protein-complex assay
[11] = molecular target: Cyclin-dependent kinase 4/cyclin D1 (Homo sapiens) (UniProt P11802+P24385); assay: Inhibition of human CDK4/Cyclin D1 at 0.1 uM incubated for 15 mins prior to substrate addition measured after 90 mins by P33-radiolabeled assay relative to control; format: protein-complex assay
[12] = molecular target: CDK1/Cyclin A (Homo sapiens) (UniProt P06493+P20248); assay: Inhibition of human CDK1/Cyclin A at 0.1 uM incubated for 15 mins prior to substrate addition measured after 90 mins by P33-radiolabeled assay relative to control; format: protein-complex assay
[13] = molecular target: Dual specificity protein kinase CLK2 (Homo sapiens) (UniProt P49760); assay: Inhibition of human CLK2 at 0.1 uM incubated for 15 mins prior to substrate addition measured after 90 mins by P33-radiolabeled assay relative to control
[14] = molecular target: Serine/threonine-protein kinase TAO1 (Homo sapiens) (UniProt Q7L7X3); assay: Inhibition of human TAO1 at 0.1 uM incubated for 15 mins prior to substrate addition measured after 90 mins by P33-radiolabeled assay relative to control
[15] = molecular target: CDK6/cyclin D3 (Homo sapiens) (UniProt P30281+Q00534); assay: Inhibition of human CDK6/Cyclin D3 at 0.1 uM incubated for 15 mins prior to substrate addition measured after 90 mins by P33-radiolabeled assay relative to control; format: protein-complex assay
CDK9/Cyclin K = CDK9/Cyclin K (Homo sapiens, UniProt P50750); assay: Inhibition of CDK9/Cyclin K (unknown origin)-mediated phosphorylation of peptide substrate incubated for 15 mins prior to substrate addition measured after 90 mins by P33-radiolabeled assay; format: protein-complex assay; outline: as §1
[16] = molecular target: Cyclin-dependent kinase 7/ cyclin H (Homo sapiens, UniProt P50613); assay: Inhibition of CDK7/Cyclin H (unknown origin)-mediated phosphorylation of peptide substrate incubated for 15 mins prior to substrate addition measured after 90 mins by P33-radiolabeled assay; format: protein-complex assay
CDK6/cyclin D1 = CDK6/cyclin D1 (Homo sapiens, UniProt Q00534); assay: Inhibition of CDK6/Cyclin D1 (unknown origin)-mediated phosphorylation of peptide substrate incubated for 15 mins prior to substrate addition measured after 90 mins by P33-radiolabeled assay; format: protein-complex assay
[17] = molecular target: Cyclin-dependent kinase 5/CDK5 activator 1 (Homo sapiens, UniProt Q00535); assay: Inhibition of CDK5/P25 (unknown origin)-mediated phosphorylation of peptide substrate incubated for 15 mins prior to substrate addition measured after 90 mins by P33-radiolabeled assay; format: protein-complex assay
[18] = molecular target: Cyclin-dependent kinase 4/cyclin D1 (Homo sapiens, UniProt P11802); assay: Inhibition of CDK4/Cyclin D1 (unknown origin)-mediated phosphorylation of peptide substrate incubated for 15 mins prior to substrate addition measured after 90 mins by P33-radiolabeled assay; format: protein-complex assay
Sequence of Cyclin-dependent kinase 4/cyclin D1 (P11802 whole entry): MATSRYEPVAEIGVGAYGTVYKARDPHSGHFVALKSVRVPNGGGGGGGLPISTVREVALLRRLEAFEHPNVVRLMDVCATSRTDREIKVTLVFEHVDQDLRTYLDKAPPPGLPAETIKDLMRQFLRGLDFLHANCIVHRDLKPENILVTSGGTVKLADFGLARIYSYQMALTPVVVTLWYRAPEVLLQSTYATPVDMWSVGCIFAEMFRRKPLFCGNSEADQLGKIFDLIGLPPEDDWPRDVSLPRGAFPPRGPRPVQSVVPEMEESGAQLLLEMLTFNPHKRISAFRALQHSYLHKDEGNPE
Sequence of Cyclin-dependent kinase 4/cyclin D1 (P24385 whole entry, further chain): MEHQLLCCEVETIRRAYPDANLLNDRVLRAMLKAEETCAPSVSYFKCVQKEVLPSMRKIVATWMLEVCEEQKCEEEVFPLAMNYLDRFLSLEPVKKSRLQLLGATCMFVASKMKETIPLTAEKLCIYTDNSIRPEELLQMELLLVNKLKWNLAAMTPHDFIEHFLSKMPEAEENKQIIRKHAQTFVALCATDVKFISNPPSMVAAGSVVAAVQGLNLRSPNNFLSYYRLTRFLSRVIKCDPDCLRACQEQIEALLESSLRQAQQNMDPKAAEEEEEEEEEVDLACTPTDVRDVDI

T1 sequence (Q00535 whole entry): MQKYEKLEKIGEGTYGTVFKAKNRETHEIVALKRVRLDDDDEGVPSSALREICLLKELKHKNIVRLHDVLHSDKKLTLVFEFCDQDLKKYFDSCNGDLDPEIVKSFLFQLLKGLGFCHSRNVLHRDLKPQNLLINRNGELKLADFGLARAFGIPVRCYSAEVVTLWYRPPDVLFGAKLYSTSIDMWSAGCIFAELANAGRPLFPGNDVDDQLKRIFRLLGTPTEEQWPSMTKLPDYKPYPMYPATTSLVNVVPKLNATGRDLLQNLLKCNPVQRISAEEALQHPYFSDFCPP
T1 sequence (Q15078 99-307 partner limits assumed): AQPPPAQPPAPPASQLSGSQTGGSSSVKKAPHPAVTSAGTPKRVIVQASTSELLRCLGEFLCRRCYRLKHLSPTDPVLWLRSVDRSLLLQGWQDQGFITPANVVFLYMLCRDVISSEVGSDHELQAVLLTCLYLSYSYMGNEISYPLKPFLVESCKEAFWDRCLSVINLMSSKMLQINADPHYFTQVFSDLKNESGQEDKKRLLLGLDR
Sequence of Cyclin-dependent kinase 7/ cyclin H (P51946 whole entry): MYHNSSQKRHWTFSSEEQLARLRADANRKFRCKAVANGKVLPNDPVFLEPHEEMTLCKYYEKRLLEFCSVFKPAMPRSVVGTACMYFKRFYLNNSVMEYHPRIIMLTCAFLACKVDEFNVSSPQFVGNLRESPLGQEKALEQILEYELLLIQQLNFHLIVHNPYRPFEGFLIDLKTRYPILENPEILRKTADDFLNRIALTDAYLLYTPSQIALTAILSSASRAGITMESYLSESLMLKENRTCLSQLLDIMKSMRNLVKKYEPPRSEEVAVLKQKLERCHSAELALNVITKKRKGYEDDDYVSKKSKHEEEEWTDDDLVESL
Sequence of Cyclin-dependent kinase 7/ cyclin H (P50613 whole entry): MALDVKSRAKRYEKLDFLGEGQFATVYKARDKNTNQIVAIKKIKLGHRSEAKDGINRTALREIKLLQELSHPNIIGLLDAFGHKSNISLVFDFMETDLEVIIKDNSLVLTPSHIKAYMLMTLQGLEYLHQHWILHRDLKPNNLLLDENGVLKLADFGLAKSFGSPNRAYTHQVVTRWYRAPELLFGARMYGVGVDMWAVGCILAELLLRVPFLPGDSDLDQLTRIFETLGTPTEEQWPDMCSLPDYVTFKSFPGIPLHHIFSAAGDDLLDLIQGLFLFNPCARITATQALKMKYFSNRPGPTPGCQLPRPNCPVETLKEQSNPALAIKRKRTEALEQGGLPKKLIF
Sequence of Serine/threonine-protein kinase TAO1 (Homo sapiens) (Q7L7X3 whole entry): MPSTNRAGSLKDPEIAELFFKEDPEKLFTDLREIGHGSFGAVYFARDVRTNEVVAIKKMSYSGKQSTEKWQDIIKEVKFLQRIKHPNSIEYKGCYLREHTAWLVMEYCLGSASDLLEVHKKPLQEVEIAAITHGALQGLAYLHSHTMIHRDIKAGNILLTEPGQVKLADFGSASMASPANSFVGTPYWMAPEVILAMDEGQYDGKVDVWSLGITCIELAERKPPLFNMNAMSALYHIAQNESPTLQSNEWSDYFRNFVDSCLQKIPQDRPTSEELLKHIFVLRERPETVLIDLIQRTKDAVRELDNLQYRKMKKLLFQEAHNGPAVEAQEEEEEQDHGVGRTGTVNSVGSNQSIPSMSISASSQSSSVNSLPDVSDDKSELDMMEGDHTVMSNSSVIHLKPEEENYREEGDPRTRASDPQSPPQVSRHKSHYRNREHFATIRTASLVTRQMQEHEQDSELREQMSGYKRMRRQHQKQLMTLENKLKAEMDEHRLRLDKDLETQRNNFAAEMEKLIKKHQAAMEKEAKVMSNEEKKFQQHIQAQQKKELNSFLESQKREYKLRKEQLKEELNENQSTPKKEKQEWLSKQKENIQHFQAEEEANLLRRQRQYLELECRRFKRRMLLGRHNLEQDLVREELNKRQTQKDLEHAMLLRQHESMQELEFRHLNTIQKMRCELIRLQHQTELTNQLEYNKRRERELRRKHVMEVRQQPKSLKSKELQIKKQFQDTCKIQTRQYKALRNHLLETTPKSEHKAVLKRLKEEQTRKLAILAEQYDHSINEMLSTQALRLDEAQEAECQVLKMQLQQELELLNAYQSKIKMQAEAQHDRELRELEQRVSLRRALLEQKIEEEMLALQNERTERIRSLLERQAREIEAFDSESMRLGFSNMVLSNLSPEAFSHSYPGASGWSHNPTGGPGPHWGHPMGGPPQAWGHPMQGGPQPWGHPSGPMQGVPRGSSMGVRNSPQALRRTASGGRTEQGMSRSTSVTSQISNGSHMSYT
Sequence of Cyclin-dependent kinase 5/CDK5 activator 1 (Q00535 whole entry): as the sequence (Q00535 whole entry) above
Sequence of Cyclin-dependent kinase 5/CDK5 activator 1 (Q15078 whole entry, further chain): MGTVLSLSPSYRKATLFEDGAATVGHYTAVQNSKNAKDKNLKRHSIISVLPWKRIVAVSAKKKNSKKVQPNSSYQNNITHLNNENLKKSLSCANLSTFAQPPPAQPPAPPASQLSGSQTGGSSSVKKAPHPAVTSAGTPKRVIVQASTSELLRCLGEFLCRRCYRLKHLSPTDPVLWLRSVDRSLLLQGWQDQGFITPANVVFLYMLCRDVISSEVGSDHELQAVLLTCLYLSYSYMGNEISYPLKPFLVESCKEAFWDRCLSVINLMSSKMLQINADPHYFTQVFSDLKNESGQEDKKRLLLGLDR
Sequence of CDK9/Cyclin K (P50750 whole entry): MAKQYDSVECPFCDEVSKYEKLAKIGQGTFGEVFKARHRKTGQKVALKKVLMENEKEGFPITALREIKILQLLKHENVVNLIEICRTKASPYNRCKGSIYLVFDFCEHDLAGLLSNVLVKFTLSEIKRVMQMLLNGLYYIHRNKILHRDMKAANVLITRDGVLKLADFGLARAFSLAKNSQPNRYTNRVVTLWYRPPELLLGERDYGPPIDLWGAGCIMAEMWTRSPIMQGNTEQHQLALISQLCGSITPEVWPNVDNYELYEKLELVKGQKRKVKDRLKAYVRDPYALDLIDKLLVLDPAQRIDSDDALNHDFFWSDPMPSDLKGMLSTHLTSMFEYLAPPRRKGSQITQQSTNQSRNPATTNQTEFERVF
Sequence of CDK9/Cyclin K (O75909 whole entry, further chain): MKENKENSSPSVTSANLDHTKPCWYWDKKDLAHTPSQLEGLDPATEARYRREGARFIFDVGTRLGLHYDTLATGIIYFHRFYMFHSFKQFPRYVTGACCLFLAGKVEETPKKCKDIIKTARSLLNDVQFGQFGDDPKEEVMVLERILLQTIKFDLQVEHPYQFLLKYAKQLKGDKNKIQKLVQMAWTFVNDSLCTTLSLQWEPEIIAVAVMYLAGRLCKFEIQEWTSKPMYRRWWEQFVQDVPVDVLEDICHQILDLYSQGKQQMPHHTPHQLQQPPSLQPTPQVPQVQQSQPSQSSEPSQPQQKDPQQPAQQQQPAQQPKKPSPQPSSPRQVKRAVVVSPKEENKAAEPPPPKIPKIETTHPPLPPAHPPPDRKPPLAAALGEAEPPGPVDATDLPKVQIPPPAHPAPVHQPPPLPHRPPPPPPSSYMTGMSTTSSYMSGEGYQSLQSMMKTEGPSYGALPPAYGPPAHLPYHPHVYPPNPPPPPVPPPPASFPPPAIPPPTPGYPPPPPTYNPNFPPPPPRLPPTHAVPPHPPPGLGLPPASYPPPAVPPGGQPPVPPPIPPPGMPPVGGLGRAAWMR
Sequence of Dual specificity protein kinase CLK2 (Homo sapiens) (P49760 whole entry, looked up): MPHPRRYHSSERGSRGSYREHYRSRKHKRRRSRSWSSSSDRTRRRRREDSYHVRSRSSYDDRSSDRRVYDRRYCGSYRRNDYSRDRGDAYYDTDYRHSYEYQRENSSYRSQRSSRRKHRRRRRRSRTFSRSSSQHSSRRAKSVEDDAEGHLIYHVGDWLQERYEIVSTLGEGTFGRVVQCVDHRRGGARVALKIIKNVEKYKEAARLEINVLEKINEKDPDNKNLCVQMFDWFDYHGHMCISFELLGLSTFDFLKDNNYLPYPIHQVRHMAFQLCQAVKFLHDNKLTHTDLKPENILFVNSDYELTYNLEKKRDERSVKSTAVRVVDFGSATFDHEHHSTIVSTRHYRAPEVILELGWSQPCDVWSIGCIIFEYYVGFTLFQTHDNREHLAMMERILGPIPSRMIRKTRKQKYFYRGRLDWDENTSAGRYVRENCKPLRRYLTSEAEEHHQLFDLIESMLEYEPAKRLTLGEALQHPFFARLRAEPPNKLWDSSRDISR

IC50 (CDK2/Cyclin A2): 1.5 nM
inhibition [1]: Active
inhibition [4]: 90%
inhibition [5]: 90%
inhibition [6]: 90%
inhibition [7]: 90%
inhibition [8]: 90%
inhibition [9]: 80%
inhibition [10]: 80%
inhibition [11]: 80%
inhibition [12]: 70%
inhibition [13]: 60%
inhibition [14]: 60%
inhibition [15]: 85%
IC50 (CDK9/Cyclin K): 13 nM
IC50 [16]: > 1000 nM
IC50 (CDK6/cyclin D1): 6.6 nM
IC50 [17]: 1.5 nM
IC50 [18]: 4 nM
Compound: Nc1nc(Nc2ccc(S(N)(=O)=O)cc2)sc1C(=O)c1ccccc1[N+](=O)[O-]
Activity (A673): 196%
IC50 (BT-549): > 10000 nM
IC50 (MDA-MB-231): 1500 nM
IC50 (T47D): 500 nM
IC50 [2]: 20000 nM
IC50 [3]: 9000 nM
IC50 (MDA-MB-468): 300 nM
